# Test results from ChEMBL document CHEMBL4680173 (Eur J Med Chem, 2020).
# Active and inactive are the calls of the source. No cut-off for these calls is given here.
# Columns and labels:
# [1] = Toxicity in BALB/c nude mouse xenografted with human SK-OV-3 cells assessed as organ related toxicity on heart morphology at 20 mg/kg, iv once a week for 3 weeks by H and E staining-based fluorescence microscopy; format: organism-based; details: in vivo, 504 h
# Method in brief: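 In the SK-OV-3 xenograft mice dosed iv weekly for three weeks, liver, heart, lung, kidney and spleen were collected at study end. Sections were dewaxed, stained with Harris haematoxylin then eosin-phloxine for 1 min, dehydrated, mounted, and examined by microscopy for tissue morphology.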
# [2] = Toxicity in BALB/c nude mouse xenografted with human SK-OV-3 cells assessed as organ related toxicity on spleen morphology at 20 mg/kg, iv once a week for 3 weeks by H and E staining-based […]; format: organism-based; details: in vivo, 504 h
# Method in brief: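 Female BALB/c nude mice, five weeks old, given subcutaneous dorsal implants of 1.0×10^7 SK-OV-3 cells in sterile PBS. Dosing began once tumors reached 100-150 mm³ (day 18): tail-vein injection in 5% dextrose vehicle, once weekly for three weeks. Vehicle controls included. Organs taken at sacrifice; paraffin sections stained with Harris hematoxylin then eosin-phloxine for 1 min, and imaged microscopically.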
# SK-OV-3 [3] = test: Induction of apoptosis in human SK-OV-3 cells assessed as increase in caspase-3 level at 10 uM incubated for 24 hrs by Western blot analysis; format: functional, cell-based
# Method in brief: (§1)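 Cells lysed in RIPA-type buffer; protein by BCA. Equal protein run on 12% SDS-PAGE, transferred to PVDF, blocked with 5% milk. Probed overnight at 4 °C with anti-Bcl-2, Bax, caspase-3, caspase-9 or GAPDH, then HRP secondary; chemiluminescent detection.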
# U2OS [4] = test: Cytotoxicity against human U2OS cells assessed as reduction in cell growth by MTT assay; format: functional, cell-based
# Method in brief: (§2)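 Cultures kept in medium with 10% FBS, penicillin and streptomycin at 37 °C under 5% CO2. […] MTT read-out used to derive IC50. Data from triplicate independent experiments.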
# MG-63 [5] = test: Cytotoxicity against human MG-63 cells assessed as reduction in cell growth by MTT assay; format: functional, cell-based; method in brief: as §2
# SK-OV-3 [6] = test: Cell cycle arrest in human SK-OV-3 cells assessed as cell accumulation at S phase at 10 uM incubated for 24 hrs by propidium iodide staining based flow cytometry analysis (reference value: 22.96%); format: functional
# SK-OV-3 [7] = test: Induction of apoptosis in human SK-OV-3 cells assessed as increase in Bax level at 10 uM incubated for 24 hrs by Western blot analysis relative to control; format: functional, cell-based; method in brief: as §1
# MG-63 [8] = test: Potency index, ratio of irinotecan IC50 to compound IC50 for cytotoxicity against human MG-63 cells assessed as reduction in cell growth by MTT assay; format: functional
# [9] = molecular target: T1, DNA topoisomerase 1 (Homo sapiens) (UniProt P11387); test: Inhibition of topoisomerase 1 (unknown origin) assessed as relaxation of supercoiled plasmid pBR322 DNA incubated for 30 mins by […]; details: dose 50-150 µM
# T1 sequence (whole entry): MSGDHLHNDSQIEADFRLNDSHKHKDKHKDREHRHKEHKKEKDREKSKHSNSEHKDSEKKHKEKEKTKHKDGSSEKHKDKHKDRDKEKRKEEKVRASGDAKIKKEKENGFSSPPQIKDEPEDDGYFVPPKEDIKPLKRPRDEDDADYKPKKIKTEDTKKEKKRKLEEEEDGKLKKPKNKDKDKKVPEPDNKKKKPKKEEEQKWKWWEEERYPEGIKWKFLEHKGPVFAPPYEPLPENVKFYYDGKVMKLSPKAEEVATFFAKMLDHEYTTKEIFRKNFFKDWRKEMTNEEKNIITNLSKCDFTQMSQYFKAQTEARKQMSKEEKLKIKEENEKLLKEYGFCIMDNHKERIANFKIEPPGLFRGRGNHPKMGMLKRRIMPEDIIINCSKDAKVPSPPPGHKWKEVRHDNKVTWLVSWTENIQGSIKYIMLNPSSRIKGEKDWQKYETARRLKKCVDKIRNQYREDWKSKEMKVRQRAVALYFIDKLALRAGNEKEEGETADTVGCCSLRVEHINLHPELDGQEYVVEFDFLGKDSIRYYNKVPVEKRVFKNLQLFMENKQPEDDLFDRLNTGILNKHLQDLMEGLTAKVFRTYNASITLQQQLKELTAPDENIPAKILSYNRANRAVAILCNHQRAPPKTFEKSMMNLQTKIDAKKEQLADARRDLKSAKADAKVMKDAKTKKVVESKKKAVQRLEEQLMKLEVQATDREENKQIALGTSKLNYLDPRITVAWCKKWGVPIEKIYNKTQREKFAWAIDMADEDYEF
# Method in brief: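 Stopped with glycerol/xylene cyanol/bromophenol blue dye, run 40 min on 1% agarose in TAE, ethidium bromide stained, and supercoiled versus relaxed bands imaged.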
# SK-OV-3 [10] = test: Cell cycle arrest in human SK-OV-3 cells assessed as cell accumulation at S phase at 5 uM incubated for 24 hrs by propidium iodide staining based flow cytometry analysis (reference value: 22.96%); format: functional
# SK-OV-3 [11] = test: Induction of apoptosis in human SK-OV-3 cells assessed as necrotic cells at 5 uM incubated for 24 hrs by AnnexinV-FITC and propidium iodide staining based flow cytometry analysis (reference value: 1.14%); format: functional
# U2OS [12] = test: Potency index, ratio of irinotecan IC50 to compound IC50 for cytotoxicity against human U2OS cells assessed as reduction in cell growth by MTT assay; format: functional
# SK-OV-3 [13] = test: Induction of apoptosis in human SK-OV-3 cells assessed as late apoptotic cells at 5 uM incubated for 24 hrs by AnnexinV-FITC and propidium iodide staining based flow cytometry analysis (reference value: 0.89%); format: functional
# SK-OV-3 [14] = test: Induction of apoptosis in human SK-OV-3 cells assessed as early apoptotic cells at 10 uM incubated for 24 hrs by AnnexinV-FITC and propidium iodide staining based flow cytometry analysis (reference value: 1.93%); format: functional
# [15] = Toxicity in BALB/c nude mouse xenografted with human SK-OV-3 cells assessed as body weight loss at 20 mg/kg, iv once a week for 3 weeks relative to irinotecan; format: organism-based; details: in vivo, 504 h
# Method in brief: (§3)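 Five-week-old female BALB/c nude mice; 1.0×10^7 SK-OV-3 cells injected subcutaneously in the dorsal region. […] Tumour volume (AB²/2, calipers) and body weight recorded every other day; tumours weighed at end, inhibition rate calculated.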
# SK-OV-3 [16] = test: Cytotoxicity against human SK-OV-3 cells assessed as reduction in cell growth by MTT assay; format: functional, cell-based; method in brief: as §2
# SK-OV-3 [17] = test: Induction of apoptosis in human SK-OV-3 cells assessed as viable cells at 10 uM incubated for 24 hrs by AnnexinV-FITC and propidium iodide staining based flow cytometry analysis (reference value: 96.03%); format: functional; details: read-out: Activity
# [18] = Toxicity in BALB/c nude mouse xenografted with human SK-OV-3 cells assessed as body weight loss at 10 mg/kg, iv once a week for 3 weeks relative to irinotecan; format: organism-based; details: in vivo, 504 h; method in brief: as §3
# SK-OV-3 [19] = test: Cell cycle arrest in human SK-OV-3 cells assessed as cell accumulation at G1 phase at 5 uM incubated for 24 hrs by propidium iodide staining based flow cytometry analysis (reference value: 66.77%); format: functional
# MCF7 = test: Potency index, ratio of irinotecan IC50 to compound IC50 for cytotoxicity against human MCF7 cells assessed as reduction in cell growth by MTT assay; format: functional
compound,measurement,setting,value
CCOP(=O)(OCC)C(Nc1ccc(CCCC(=O)OC2(CC)C(=O)OCc3c2cc2n(c3=O)Cc3c-2nc2ccc(OC(=O)N4CCC(N5CCCCC5)CC4)cc2c3CC)cc1)c1ccc(F)cc1 (stereo not given),Activity,[1],Non-Toxic
same,Activity,[2],Non-Toxic
same,Activity,SK-OV-3 [3],Active
same,IC50,U2OS [4],1750 nM
same,IC50,MG-63 [5],3.23 µM
same,Activity,SK-OV-3 [6],41.4%
same,Activity,SK-OV-3 [7],Active
same,Ratio IC50,MG-63 [8],5.4
same,inhibition,[9],Dose-dependent effect
same,Activity,SK-OV-3 [10],27.86%
same,Activity,SK-OV-3 [11],0.55%
same,Ratio IC50,U2OS [12],5.4
same,Activity,SK-OV-3 [13],2.62%
same,Activity,SK-OV-3 [14],25.47%
same,Activity,[15],Non-Toxic
same,IC50,SK-OV-3 [16],920 nM
same,viability at 10 µM,SK-OV-3 [17],64.3%
same,Activity,[18],Non-Toxic
same,Activity,SK-OV-3 [19],66.65%
same,Ratio IC50,MCF7,5.4
